Key:
Assay type in all cases: functional, Mus musculus
[1] = tested on: Friend leukemia cell line; assay: Cell growth of friend erythroleukemia cells measured as percentage of control on day 6 at a concentration of 4 mM; details: at 4 mM
[2] = tested on: Friend leukemia cell line; assay: The degree of erythroid maturation was measured by assessing the proportion of benzidine-positive friend leukemia cells at a concentration of 4 mM
Procedure, shortened: (§1)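 Friend erythroleukemia clone 745A cells seeded at 10^5 cells/mL in DMEM with 15% fetal calf serum at 37 °C, 10% CO2. Agent given at seeding, continuous exposure, twofold-graded concentrations; Me2SO positive control in each experiment. On day 6, hemoglobin-containing cells scored cytologically by staining with acid benzidine peroxide. Optimum concentration averaged from at least two experiments.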

[3] = tested on: Friend leukemia cell line; assay: Percent of untreated control cell growth evaluated in friend leukemia cells on day 3 at a concentration of 4 mM; details: at 4 mM
[4] = tested on: Friend leukemia cell line; assay: The degree of erythroid maturation was measured by assessing the proportion of benzidine-positive cells at a concentration of 4 mM; details: at 4 mM
[5] = tested on: Friend leukemia cell line; assay: Percent of untreated control cell growth evaluated in friend leukemia cells on day 3 at a concentration of 2 mM
Procedure, shortened: (§2)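 Friend murine erythroleukemia clone 745A grown in suspension at 37 °C, 10% CO2, in DMEM with 15% fetal calf serum, streptomycin and penicillin. Agent added at seeding of exponentially growing cells (10^5 cells/mL), continuous exposure over twofold-graded concentrations. Cell numbers counted electronically on days 3 and 6, expressed relative to untreated control. At least two separate experiments.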

[6] = tested on: Friend leukemia cell line; assay: The degree of erythroid maturation was measured by assessing the proportion of benzidine-positive cells at a concentration of 2 mM; procedure, shortened: as §1
[7] = tested on: Friend leukemia cell line; assay: Cell growth of friend erythroleukemia cells measured as percentage of control on day 6 at a concentration of 2 mM; procedure, shortened: as §2
[8] = tested on: Friend leukemia cell line; assay: Percent of untreated control cell growth evaluated in friend leukemia cells on day 3 at a concentration of 0.1-10 mM; procedure, shortened: as §2
[9] = tested on: Friend leukemia cell line; assay: The degree of erythroid maturation was measured by assessing the proportion of benzidine-positive friend leukemia cells at a concentration of 0.1-10 mM; procedure, shortened: as §1
[10] = tested on: Friend leukemia cell line; assay: Cell growth of friend erythroleukemia cells measured as percentage of control on day 6 at a concentration of 0.1-10 mM; procedure, shortened: as §2
[11] = tested on: Friend leukemia cell line; assay: The degree of erythroid maturation was measured by assessing the proportion of benzidine-positive friend leukemia cells at a concentration of 2 mM; procedure, shortened: as §1
[12] = tested on: Friend leukemia cell line; assay: Cell growth of friend erythroleukemia cells measured as percentage of control on day 6 at a concentration of 16 mM; procedure, shortened: as §2
[13] = tested on: Friend leukemia cell line; assay: Percent of untreated control cell growth evaluated in friend leukemia cells on day 3 at a concentration of 16 mM; procedure, shortened: as §2
[14] = tested on: Friend leukemia cell line; assay: The degree of erythroid maturation was measured by assessing the proportion of benzidine-positive friend leukemia cells at a concentration of 16 mM; procedure, shortened: as §1
[15] = tested on: Friend leukemia cell line; assay: The degree of erythroid maturation was measured by assessing the proportion of benzidine-positive friend leukemia cells at a concentration of 1 mM; procedure, shortened: as §1
[16] = tested on: Friend leukemia cell line; assay: Cell growth of friend erythroleukemia cells measured as percentage of control on day 6 at a concentration of 1 mM; procedure, shortened: as §2
[17] = tested on: Friend leukemia cell line; assay: Percent of untreated control cell growth evaluated in friend leukemia cells on day 3 at a concentration of 1 mM; procedure, shortened: as §2
[18] = tested on: Friend leukemia cell line; assay: Effect on the replication and erythroid differentiation of friend leukemia cells on day 3 at a concentration of 210 mM
[19] = tested on: Friend leukemia cell line; assay: The degree of erythroid maturation was measured by assessing the proportion of benzidine-positive cells at a concentration of 210 mM; procedure, shortened: as §1
[20] = tested on: Friend leukemia cell line; assay: Percent of untreated control cell growth evaluated in friend leukemia cells on day 3 at a concentration of 105 mM; procedure, shortened: as §2
[21] = tested on: Friend leukemia cell line; assay: Cell growth of friend erythroleukemia cells measured as percentage of control on day 6 at a concentration of 105 mM; procedure, shortened: as §2
[22] = tested on: Friend leukemia cell line; assay: Effect on the replication and erythroid differentiation of friend leukemia cells on day 6 at a concentration of 210 mM

SMILES: CCN1CCCN(CC)C1=O
- Cell growth [1]: 127%
- Benzidine positive cells [2]: 70%
- Cell growth [3]: 160%

SMILES: CN1CCCN(C)C1=S
- Cell growth [1]: 135%
- Cell growth [3]: 75%
- Benzidine positive cells [4]: 83%

SMILES: SC1=NCCCCN1
- Cell growth [5]: 54%
- Benzidine positive cells [6]: 42%
- Cell growth [7]: 82%

SMILES: SC1=NCCCN1
- Cell growth [5]: 144%
- Benzidine positive cells [6]: 14%
- Cell growth [7]: 44%

SMILES: CCCCN1CCCN(CCCC)C1=O
- Cell growth [8]: <5%
- Benzidine positive cells [9]: <1%
- Cell growth [10]: <1%

SMILES: O=C(N1CCCCC1)N1CCCCC1
- Cell growth [1]: 33%
- Benzidine positive cells [2]: 10%
- Cell growth [3]: 28%

SMILES: CCN1CCCCN(CC)C1=O
- Cell growth [1]: 131%
- Benzidine positive cells [2]: 31%
- Cell growth [3]: 40%

SMILES: CCN(CC)C(=O)N(CC)CC
- Cell growth [5]: 69%
- Benzidine positive cells [11]: 68%
- Cell growth [7]: 77%

SMILES: O=C1NCCN1
- Cell growth [1]: 108%
- Cell growth [3]: 88%
- Benzidine positive cells [4]: 4%

SMILES: CCN1CCN(CC)C1=O
- Cell growth [12]: 140%
- Cell growth [13]: 36%
- Benzidine positive cells [14]: 81%

SMILES: CCN1CCN(CC)C1=S
- Cell growth [5]: 60%
- Benzidine positive cells [11]: 84%
- Cell growth [7]: 120%

SMILES: CN(C)C(=S)N(C)C
- Cell growth [5]: 123%
- Benzidine positive cells [6]: 79%
- Cell growth [7]: 98%

SMILES: CN1CCCN(C)C1=O
- Cell growth [5]: 90%
- Benzidine positive cells [6]: 92%
- Cell growth [7]: 87%

SMILES: CN1CCCNC1=O
- Cell growth [5]: 46%
- Benzidine positive cells [6]: 50%
- Cell growth [7]: 136%

SMILES: CN1CCN(C)C1=O
- Cell growth [1]: 73%
- Cell growth [3]: 70%
- Benzidine positive cells [4]: 92%

SMILES: CCN(CC)C(=S)N(CC)CC
- Cell growth [8]: <4%
- Benzidine positive cells [9]: <1%
- Cell growth [10]: <1%

SMILES: O=C1NCCCCN1
- Cell growth [5]: 93%
- Benzidine positive cells [6]: 66%
- Cell growth [7]: 104%

SMILES: O=C1NCCCN1
- Cell growth [1]: 121%
- Cell growth [3]: 124%
- Benzidine positive cells [4]: 15%

SMILES: CN1CCCCN(C)C1=O
- Cell growth [1]: 61%
- Benzidine positive cells [2]: 92%
- Cell growth [3]: 25%

SMILES: CN1CCN(C)C1=S
- Cell growth [5]: 102%
- Benzidine positive cells [6]: 66%
- Cell growth [7]: 95%

SMILES: CN1CCCCN(C)C1=S
- Cell growth [1]: 73%
- Benzidine positive cells [2]: 79%
- Cell growth [3]: 64%

SMILES: CCN1CCCN(CC)C1=S
- Benzidine positive cells [15]: 61%
- Cell growth [16]: 97%
- Cell growth [17]: 45%

SMILES: CN1CCCN=C1S
- Cell growth [5]: 107%
- Benzidine positive cells [6]: 22%
- Cell growth [7]: 166%

SMILES: C[S+](C)[O-] [DIMETHYL SULFOXIDE]
- Cell growth [18]: 72%
- Benzidine positive cells [19]: 94%
- Cell growth [20]: 70%
- Benzidine positive cells [4]: 75%
- Cell growth [21]: 120%
- Cell growth [22]: 110%

SMILES: S=C1NCCN1 [ETHYLENE THIOUREA]
- Cell growth [1]: 62%
- Cell growth [3]: 128%
- Benzidine positive cells [4]: 21%
